{"data": "Measurements collected from several papers", "target": "Cyclin-dependent kinase 5 (CDK5, Homo sapiens, UniProt Q00535)", "note": "Compare with care: the assays were run in different laboratories."}
{"Structure (SMILES)": "O=C(c1ccc(Nc2ncc(Cl)c(-c3cc4ccccc4s3)n2)cc1)N1CCC(N2CCCC2)CC1", "read-out": "binding", "technique": "competition with immobilised ligand", "tested at": "1 µM", "remaining binding [%]": 42}
{"Structure (SMILES)": "CC1=C(C#N)C(c2ccc3c(c2)c(NC(=O)c2ccccc2C)nn3C)C(C#N)=C(C)N1", "read-out": "cell-free assay", "technique": "competition with immobilised ligand", "tested at": "1 µM", "remaining binding [%]": 87}
{"Structure (SMILES)": "CN(C)c1nccc(-c2cnn3ncccc23)n1", "read-out": "binding", "tested at": "1 µM", "remaining binding [%]": 100}
{"Structure (SMILES)": "CNCc1ccccc1-c1csc([C@@H](C)Nc2nc(C)nc3cc(OC)c(OC)cc23)c1", "read-out": "cell-free assay", "technique": "competition with immobilised ligand", "tested at": "1 µM", "remaining binding [%]": 78}
{"Structure (SMILES)": "CNC(=O)[C@@H]1CC[C@@H](n2c(-c3ccc4cnccc4c3)nc3ccc(C(=O)NCc4cccc(C(N)=O)c4)cc32)C1", "read-out": "binding", "technique": "competition with immobilised ligand", "tested at": "1 µM", "remaining binding [%]": 89}
{"Structure (SMILES)": "c1cncc(-c2cccc(Nc3nccc(NC4CCCCC4)n3)c2)c1", "read-out": "binding", "technique": "competition with immobilised ligand", "tested at": "10 µM", "remaining binding [%]": 81}
{"Structure (SMILES)": "CSc1cccnc1N1CCN(Cc2nc3ccccc3[nH]2)CC1", "read-out": "cell-free assay", "technique": "competition with immobilised ligand", "tested at": "1 µM", "remaining binding [%]": 99}
{"Structure (SMILES)": "COc1cnc(Nc2cccc(S(N)(=O)=O)c2)nc1N1CCN(c2ccccc2)CC1", "read-out": "binding", "technique": "competition with immobilised ligand", "tested at": "1 µM", "remaining binding [%]": 100}
{"Structure (SMILES)": "O=C(NCCCN1CCOCC1)c1ccc(Nc2ncc(Cl)c(-c3ccc(Cl)s3)n2)cc1", "read-out": "binding", "technique": "competition with immobilised ligand", "tested at": "1 µM", "remaining binding [%]": 42}
{"Structure (SMILES)": "C[C@@H]1CN(c2cc(-c3nn(C)c4ccc(OC5(C)CC5)cc34)ncn2)C[C@H](C)O1", "read-out": "cell-free assay", "technique": "competition with immobilised ligand", "tested at": "1 µM", "remaining binding [%]": 100}
{"Structure (SMILES)": "c1cnn2ncc(-c3ccnc(N4CCC45COC5)n3)c2c1", "read-out": "binding", "tested at": "1 µM", "remaining binding [%]": 99}
{"Structure (SMILES)": "O=c1nc(-c2ccccn2)sc2ccccc12", "read-out": "binding", "technique": "competition with immobilised ligand", "tested at": "1 µM", "remaining binding [%]": 85}
{"Structure (SMILES)": "C[C@@H](c1ccc(-n2cnc3c(N)ncnc32)cc1)N1CCc2nn(C)c(Cc3ccccc3)c2C1=O", "read-out": "binding", "technique": "competition with immobilised ligand", "tested at": "0.1 µM", "remaining binding [%]": 39}
{"Structure (SMILES)": "FC(F)(F)Oc1cccc(-c2cnc3ccc(-c4ccncc4)nn23)c1", "read-out": "cell-free assay", "technique": "competition with immobilised ligand", "tested at": "5 µM", "remaining binding [%]": 93}
{"Structure (SMILES)": "COc1ccnn2ncc(-c3ccnc(N(C)C)n3)c12", "read-out": "binding", "tested at": "1 µM", "remaining binding [%]": 100}
{"Structure (SMILES)": "O=C(NCC1CCOCC1)c1n[nH]cc1NC(=O)c1c(F)cccc1F", "read-out": "binding", "technique": "competition with immobilised ligand", "tested at": "1 µM", "remaining binding [%]": 83}
{"Structure (SMILES)": "CN(C)c1ncc(F)c(-c2cnn3ncccc23)n1", "read-out": "binding", "tested at": "1 µM", "remaining binding [%]": 82}
{"Structure (SMILES)": "C=CC(=O)N1CCC(C(=O)NCC(=O)N2CCN(c3nc(-c4cnc(N)nc4C(F)F)nc(N4CCOCC4)n3)CC2)CC1", "read-out": "binding", "technique": "competition with immobilised ligand", "tested at": "1 µM", "remaining binding [%]": 100}
{"Structure (SMILES)": "C[C@@H]1CCN(c2nccc(-c3cnn4ncccc34)n2)C1", "read-out": "binding", "tested at": "1 µM", "remaining binding [%]": 100}
{"Structure (SMILES)": "Cn1cc(Cl)c2c(Oc3c(F)cc(Nc4cc(Cl)nc(N)n4)cc3F)ccnc21", "read-out": "cell-free assay", "technique": "competition with immobilised ligand", "tested at": "0.1 µM", "remaining binding [%]": 100}
{"Structure (SMILES)": "CN(CCCC(F)(F)F)c1nccc(-c2cnn3ncccc23)n1", "read-out": "binding", "tested at": "1 µM", "remaining binding [%]": 96}
{"Structure (SMILES)": "Cc1cnc(Nc2ccc(C(=O)N3CCC(N4CCCC4)CC3)cc2)nc1-c1cc2ccccc2s1", "read-out": "binding", "technique": "competition with immobilised ligand", "tested at": "1 µM", "remaining binding [%]": 76}
